ChEMBL document CHEMBL4038284, “Synthesis of novel quinoline-based 4,5-dihydro-1H-pyrazoles as potential anticancer, antifungal, antibacterial and antiprotozoal agents” (Eur J Med Chem, 2017)
≈ marks a conversion by molar mass, not a printed value.

Assays:
[1] = test system: Klebsiella pneumoniae; assay: Antibacterial activity against ESBL positive Klebsiella pneumoniae ATCC 700603 after 24 hrs by resazurin dye based microdilution assay; type: functional; conditions: Klebsiella pneumoniae, 700603, 24 h
Procedure, shortened: (§1)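 MIC taken as the lowest concentration giving visible inhibition and/or by resazurin (1 mg/mL). Gentamicin was the control. Run in duplicate, repeated at least three times.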

[2] = test system: Leishmania panamensis; assay: Antileshmanial activity against EpiR/GFP fused Leishmania panamensis MHOM/CO/87/UA140 intracellular amastigotes infected in human […] cells after 72 hrs by flow cytometric method; type: functional, cell-based; conditions: MHOM/CO/87/UA140, 72 h
Procedure, shortened: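 PMA-treated U-937 cells (3 × 10^5 cells/mL) infected with stationary-phase GFP L. panamensis promastigotes (15:1), 3 h at 34 °C, then washed. After 24 h, compounds added at 50, 12.5, 3.125 and 0.78 µg/mL for 72 h at 37 °C. EC50 by Probit; triplicate, two experiments.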

[3] = test system: Candida albicans; assay: Growth inhibition of Candida albicans ATCC 10231 at 7.8 ug/ml incubated for 48 hrs under dark condition by broth microdilution method relative to control; type: functional; conditions: ATCC 10231, 48 h, read-out: GI
Procedure, shortened: (§2)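 CLSI M27-A3 broth microdilution in RPMI-1640, DMSO ≤1%. Inoculum 1-5 × 10^3 CFU/mL. Incubated 48 h at 30 °C, dark. % inhibition = 100 − (OD405 test − sterility control)/(OD405 growth control − sterility control), with growth and sterility control wells. Triplicate.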

[4] = test system: Staphylococcus aureus; assay: Antibacterial activity against methicillin-sensitive Staphylococcus aureus ATCC 25923 after 24 hrs by resazurin dye based microdilution assay; type: functional; conditions: ATCC 25923, 24 h; procedure, shortened: as §1
[5] = test system: Cryptococcus neoformans; assay: Growth inhibition of Cryptococcus neoformans ATCC 32264 at 15.62 ug/ml incubated for 48 hrs under dark condition by broth microdilution method relative to control; type: functional; conditions: ATCC 32264, 48 h, read-out: GI; procedure, shortened: as §2
[6] = test system: Candida albicans; assay: Growth inhibition of Candida albicans ATCC 10231 at 250 ug/ml incubated for 48 hrs under dark condition by broth microdilution method relative to control; type: functional; conditions: ATCC 10231, 48 h, read-out: GI; procedure, shortened: as §2
[7] = test system: Pseudomonas aeruginosa; assay: Antibacterial activity against Pseudomonas aeruginosa ATCC 27853 after 24 hrs by resazurin dye based microdilution assay; type: functional; conditions: ATCC 27853, 24 h; procedure, shortened: as §1
[8] = test system: Candida albicans; assay: Growth inhibition of Candida albicans ATCC 10231 at 31.25 ug/ml incubated for 48 hrs under dark condition by broth microdilution method relative to control; type: functional; conditions: ATCC 10231, 48 h, read-out: GI; procedure, shortened: as §2
[9] = test system: Neisseria gonorrhoeae; assay: Antibacterial activity against beta lactamase positive Neisseria gonorrhoeae ATCC 31426 by oxidase test; type: functional
Procedure, shortened: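 Agar dilution MIC on GC agar with 1% isovitalex containing increasing compound concentrations. Plates inoculated with about 1×10^4 CFU (5 µL). MIC is the lowest concentration that inhibited growth, with growth confirmed by oxidase test. Run in duplicate, repeated at least three times.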

[10] = test system: Cryptococcus neoformans; assay: Growth inhibition of Cryptococcus neoformans ATCC 32264 at 250 ug/ml incubated for 48 hrs under dark condition by broth microdilution method relative to control; type: functional; conditions: ATCC 32264, 48 h, read-out: GI; procedure, shortened: as §2
[11] = test system: Candida albicans; assay: Growth inhibition of Candida albicans ATCC 10231 at 15.62 ug/ml incubated for 48 hrs under dark condition by broth microdilution method relative to control; type: functional; conditions: ATCC 10231, 48 h, read-out: GI; procedure, shortened: as §2
[12] = test system: Escherichia coli; assay: Antibacterial activity against Escherichia coli ATCC 25922 after 24 hrs by resazurin dye based microdilution assay; type: functional; conditions: ATCC 25922, 24 h; procedure, shortened: as §1
[13] = test system: Cryptococcus neoformans; assay: Growth inhibition of Cryptococcus neoformans ATCC 32264 at 62.5 ug/ml incubated for 48 hrs under dark condition by broth microdilution method relative to control; type: functional; conditions: ATCC 32264, 48 h, read-out: GI; procedure, shortened: as §2
[14] = test system: Candida albicans; assay: Growth inhibition of Candida albicans ATCC 10231 at 125 ug/ml incubated for 48 hrs under dark condition by broth microdilution method relative to control; type: functional; conditions: ATCC 10231, 48 h, read-out: GI; procedure, shortened: as §2
[15] = test system: Klebsiella pneumoniae; assay: Antibacterial activity against carbapenemase positive Klebsiella pneumoniae BAA 1705 after 24 hrs by resazurin dye based microdilution assay; type: functional; conditions: BAA 1705, 24 h; procedure, shortened: as §1
[16] = test system: U-937; assay: Cytotoxicity against human U937 cells after 72 hrs by MTT assay; type: cell-based; conditions: u-937, 72 h
Procedure, shortened: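 Exponentially growing U-937 at 1 × 10^5 cells/mL in RPMI-1640 with 10% FBS were exposed to 200, 50, 12.5 and 3.125 µg/mL for 72 h at 37 °C, 5% CO2. MTT for 3 h, stopped with isopropanol/SDS, formazan read at 570 nm, blank-corrected. LC50 by Probit from % viability against untreated cells. Triplicate, at least two independent experiments.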

[17] = test system: Cryptococcus neoformans; assay: Antifungal activity against Cryptococcus neoformans ATCC 32264 incubated for 48 hrs under dark condition by broth microdilution method; type: functional; conditions: ATCC 32264, 48 h
Procedure, shortened: (§3)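 CLSI M27-A3 broth microdilution in RPMI-1640, DMSO ≤1%, compounds at 250-0.98 µg/mL final. Inoculum 1-5 × 10^3 CFU/mL. Incubated 48 h at 30 °C in a moist dark chamber, read at OD405. MIC80 and MIC50 taken from % inhibition dose-response curves (mean ± SEM, triplicate). Amphotericin B was the positive control.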

[18] = test system: Candida albicans; assay: Growth inhibition of Candida albicans ATCC 10231 at 3.4 ug/ml incubated for 48 hrs under dark condition by broth microdilution method relative to control; type: functional; conditions: ATCC 10231, 48 h, read-out: GI
[19] = test system: Candida albicans; assay: Antifungal activity against Candida albicans ATCC 10231 incubated for 48 hrs under dark condition by broth microdilution method; type: functional; conditions: ATCC 10231, 48 h; procedure, shortened: as §3
[20] = test system: Cryptococcus neoformans; assay: Growth inhibition of Cryptococcus neoformans ATCC 32264 at 3.4 ug/ml incubated for 48 hrs under dark condition by broth microdilution method relative to control; type: functional; conditions: ATCC 32264, 48 h, read-out: GI
[21] = test system: Cryptococcus neoformans; assay: Growth inhibition of Cryptococcus neoformans ATCC 32264 at 125 ug/ml incubated for 48 hrs under dark condition by broth microdilution method relative to control; type: functional; conditions: ATCC 32264, 48 h, read-out: GI; procedure, shortened: as §2
[22] = test system: Trypanosoma cruzi; assay: Antitrypanosomal activity against Trypanosoma cruzi Tulahuen intracellular amastigote harboring LacZ infected in human U937 cells after 72 hrs by CPRG/Nonidet reagent based spectrophotometric method; type: functional, cell-based; conditions: U-937, 72 h
Procedure, shortened: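 U-937 cells at 2.5 × 10^5 cells/mL in RPMI-1640 with 10% serum and 0.1 µg/mL PMA were infected with β-galactosidase-transfected Tulahuen epimastigotes at 5 parasites per cell. Infected cells were exposed to 50, 12.5, 3.125 and 0.78 µg/mL for 72 h. CPRG (100 uM) and 0.1% Nonidet P-40 were added for 3 h, read at 570 nm. EC50 by Probit. Triplicate, at least two experiments; benznidazole as reference.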

[23] = test system: Cryptococcus neoformans; assay: Growth inhibition of Cryptococcus neoformans ATCC 32264 at 7.8 ug/ml incubated for 48 hrs under dark condition by broth microdilution method relative to control; type: functional; conditions: ATCC 32264, 48 h, read-out: GI; procedure, shortened: as §2
[24] = test system: Staphylococcus aureus; assay: Antibacterial activity against vancomycin-intermediate Staphylococcus aureus after 24 hrs by resazurin dye based microdilution assay; type: functional; procedure, shortened: as §1
[25] = test system: Candida albicans; assay: Growth inhibition of Candida albicans ATCC 10231 at 62.5 ug/ml incubated for 48 hrs under dark condition by broth microdilution method relative to control; type: functional; conditions: ATCC 10231, 48 h, read-out: GI; procedure, shortened: as §2
[26] = test system: Staphylococcus aureus; assay: Antibacterial activity against methicillin-resistant Staphylococcus aureus ATCC 43300 after 24 hrs by resazurin dye based microdilution assay; type: functional; conditions: ATCC 43300, 24 h
Procedure, shortened: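 Broth microdilution in Mueller Hinton broth, inoculum 5 × 10^5 – 8 × 10^5. Compound stocks diluted in MHB with 5% DMSO and 0.1% Tween 80. Incubation 24 h at 35-37 °C. MIC is the lowest concentration with visible growth inhibition and/or by resazurin (1 mg/mL) read-out. Gentamicin as control. Run in duplicate, replicated at least three times.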

[27] = test system: Plasmodium falciparum; assay: Antiplasmodial activity against chloroquine-sensitive Plasmodium falciparum 3D7 assessed as reduction in parasitic LDH activity after 48 hrs by Malstat reagent based […] method; type: functional; conditions: 3D7, 48 h
Procedure, shortened: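 Unsynchronized P. falciparum 3D7 at 0.5% parasitemia and 1% hematocrit in RPMI with 3% Albumax II. Exposed to 100, 25, 6.25 and 1.56 µg/mL for 48 h at 37 °C under 90% N2/5% CO2/5% O2. After three freeze-thaw cycles, LDH measured with Malstat and NBT/PES, 1 h in the dark, read at 650 nm. IC50 by Probit; triplicate, ≥2 experiments.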

[28] = test system: Cryptococcus neoformans; assay: Growth inhibition of Cryptococcus neoformans ATCC 32264 at 31.25 ug/ml incubated for 48 hrs under dark condition by broth microdilution method relative to control; type: functional; conditions: ATCC 32264, 48 h, read-out: GI; procedure, shortened: as §2

| SMILES | MIC [1] [µg/mL] | EC50 [2] [µg/mL] | inhibition of growth at 7.8 µg/mL [3] [%] | MIC [4] [µg/mL] | inhibition of growth at 15.62 µg/mL [5] [%] | inhibition of growth at 250 µg/mL [6] [%] | MIC [7] [µg/mL] | inhibition of growth at 31.25 µg/mL [8] [%] | MIC [9] [µg/mL] | inhibition of growth at 250 µg/mL [10] [%] | inhibition of growth at 15.62 µg/mL [11] [%] | MIC [12] [µg/mL] | inhibition of growth at 62.5 µg/mL [13] [%] | inhibition of growth at 125 µg/mL [14] [%] | MIC [15] [µg/mL] | LC50 [16] [µg/mL] | MIC50 [17] [µg/mL] | MIC80 [17] [µg/mL] | inhibition of growth at 3.4 µg/mL [18] [%] | MIC50 [19] [µg/mL] | other results |
| --- | --- | --- | --- | --- | --- | --- | --- | --- | --- | --- | --- | --- | --- | --- | --- | --- | --- | --- | --- | --- | --- |
| Clc1cc(Cl)cc(N2N=C(c3ccccc3)CC2c2cccc(Nc3ccnc4cc(Cl)ccc34)c2)c1 (stereo not given) | > 1000 | 17.8 (≈ 32.8 µM) | 0 | > 1000 | 1.36 | 11.2 | > 1000 | 0 | > 1000 | 7.5 | 0 | > 1000 | 3.07 | 2.17 | > 1000 | > 200 | ≥ 250 | ≥ 250 | 0 | ≥ 250 | MIC80 [19]: ≥ 250 µg/mL; inhibition of growth at 3.4 µg/mL [20]: 0%; inhibition of growth at 125 µg/mL [21]: 3.29%; EC50 [22]: 32.6 µg/mL (≈ 60 µM); inhibition of growth at 7.8 µg/mL [23]: 0%; MIC [24]: > 1000 µg/mL; inhibition of growth at 62.5 µg/mL [25]: 0%; MIC [26]: > 1000 µg/mL; EC50 [27]: 12.5 µg/mL (≈ 23.1 µM); inhibition of growth at 31.25 µg/mL [28]: 2.16% |
| COc1cc(C2=NN(c3ccccc3)C(c3cccc(Nc4ccnc5cc(Cl)ccc45)c3)C2)cc(OC)c1OC (stereo not given) | > 1000 | 13.4 (≈ 23.7 µM) | 6.63 | > 1000 | 0.13 | 60.5 | > 1000 | 13.4 | > 1000 | 58.6 | 11.6 | > 1000 | 16.2 | 42.3 | > 1000 | > 200 | 250 (≈ 442 µM) | ≥ 250 | 4.16 | 250 (≈ 442 µM) | MIC80 [19]: ≥ 250 µg/mL; inhibition of growth at 3.4 µg/mL [20]: 0%; inhibition of growth at 125 µg/mL [21]: 18.3%; EC50 [22]: 21.6 µg/mL (≈ 38.2 µM); inhibition of growth at 7.8 µg/mL [23]: 0%; MIC [24]: > 1000 µg/mL; inhibition of growth at 62.5 µg/mL [25]: 23.4%; MIC [26]: > 1000 µg/mL; EC50 [27]: 15.5 µg/mL (≈ 27.4 µM); inhibition of growth at 31.25 µg/mL [28]: 1.65% |
